Data from ChEMBL document CHEMBL1275417, “Biological activities of novel gyrase inhibitors of the aminocoumarin class” (Antimicrob Agents Chemother, 2008).
pIC50: −log10 of the molar value. Converted amounts (≈) assume the structure as drawn.

Assays:
Staphylococcus aureus [1] = experiment: Antibacterial activity against Staphylococcus aureus 80CR5 by broth microdilution method; type: functional
Streptococcus pneumoniae [2] = experiment: Antibacterial activity against Streptococcus pneumoniae TUPELO by broth microdilution method; type: functional
DNA gyrase subunit B = DNA gyrase subunit B (Escherichia coli, UniProt P0AES6); experiment: Inhibition of Escherichia coli JM109 DNA gyrase subunit B assessed as ATP hydrolysis by ATPase assay
[3] = biological target: T1, Cell division inhibitor SulA (Escherichia coli K-12) (UniProt P0AFZ5); experiment: Inhibition of Escherichia coli K-12 DNA sulA expressed in Escherichia coli DC2 assessed as compound concentration required for => 4-fold induction of luxCDABE operon by reported gene assay
T1 sequence (whole entry): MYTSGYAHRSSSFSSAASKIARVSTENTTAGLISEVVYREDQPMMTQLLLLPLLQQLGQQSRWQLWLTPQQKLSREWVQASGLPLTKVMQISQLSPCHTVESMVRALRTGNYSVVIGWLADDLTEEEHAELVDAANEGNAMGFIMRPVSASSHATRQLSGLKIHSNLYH
Outline: (§1)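 E. coli DC2 carrying a gyrA or sulA promoter–luxCDABE (Photorhabdus) fusion plasmid. Grown overnight at 37°C in LB with 2 μg/ml tetracycline, then diluted 1:100 in LB without tetracycline and precultured 1.5 h at 37°C. Compounds were added from DMSO stocks to 1% final DMSO and incubated 5 h at 37°C. Bioluminescence was divided by A595, and induction factor is the treated/untreated ratio. The value is the lowest test concentration giving ≥4-fold induction.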

Klebsiella pneumoniae = experiment: Antibacterial activity against Klebsiella pneumoniae ATCC 27736 by broth microdilution method; type: functional
Pseudomonas aeruginosa [4] = experiment: Antibacterial activity against Pseudomonas aeruginosa ATCC 27853 by broth microdilution method; type: functional
Enterococcus faecium = experiment: Antibacterial activity against Enterococcus faecium ATCC 19434 by broth microdilution method; type: functional
Streptococcus pneumoniae [5] = experiment: Antibacterial activity against Streptococcus pneumoniae SL336-T by broth microdilution method; type: functional
Staphylococcus aureus [6] = experiment: Antibacterial activity against Staphylococcus aureus ATCC 43300 by broth microdilution method; type: functional
Enterococcus faecalis = experiment: Antibacterial activity against Enterococcus faecalis ATCC 29212 by broth microdilution method; type: functional
Pseudomonas aeruginosa [7] = experiment: Antibacterial activity against Pseudomonas aeruginosa K799/61 by broth microdilution method; type: functional
Escherichia coli [8] = experiment: Antibacterial activity against Escherichia coli DC2 by broth microdilution method; type: functional
Streptococcus pneumoniae [9] = experiment: Antibacterial activity against Streptococcus pneumoniae ATCC 49619 by broth microdilution method; type: functional
[10] = biological target: DNA gyrase subunit A (Escherichia coli K-12) (UniProt P0AES4); experiment: Inhibition of Escherichia coli K-12 DNA gyrase A expressed in Escherichia coli DC2 assessed as compound concentration required for => 4-fold induction of luxCDABE operon by reported gene assay; outline: as §1
Pseudomonas aeruginosa [11] = experiment: Antibacterial activity against Pseudomonas aeruginosa K799/WT by broth microdilution method; type: functional
[12] = biological target: DNA gyrase (Escherichia coli); experiment: Inhibition of Escherichia coli JM109 DNA gyrase assessed as DNA triple helix formation by supercoiling assay
Escherichia coli [13] = experiment: Antibacterial activity against Escherichia coli UB1005 by broth microdilution method; type: functional
Staphylococcus aureus [14] = experiment: Antibacterial activity against Staphylococcus aureus ATCC 29213 by broth microdilution method; type: functional
Escherichia coli [15] = experiment: Antibacterial activity against Escherichia coli ATCC 25922 by broth microdilution method; type: functional

Chain of DNA gyrase subunit A (Escherichia coli K-12) (P0AES4 whole entry): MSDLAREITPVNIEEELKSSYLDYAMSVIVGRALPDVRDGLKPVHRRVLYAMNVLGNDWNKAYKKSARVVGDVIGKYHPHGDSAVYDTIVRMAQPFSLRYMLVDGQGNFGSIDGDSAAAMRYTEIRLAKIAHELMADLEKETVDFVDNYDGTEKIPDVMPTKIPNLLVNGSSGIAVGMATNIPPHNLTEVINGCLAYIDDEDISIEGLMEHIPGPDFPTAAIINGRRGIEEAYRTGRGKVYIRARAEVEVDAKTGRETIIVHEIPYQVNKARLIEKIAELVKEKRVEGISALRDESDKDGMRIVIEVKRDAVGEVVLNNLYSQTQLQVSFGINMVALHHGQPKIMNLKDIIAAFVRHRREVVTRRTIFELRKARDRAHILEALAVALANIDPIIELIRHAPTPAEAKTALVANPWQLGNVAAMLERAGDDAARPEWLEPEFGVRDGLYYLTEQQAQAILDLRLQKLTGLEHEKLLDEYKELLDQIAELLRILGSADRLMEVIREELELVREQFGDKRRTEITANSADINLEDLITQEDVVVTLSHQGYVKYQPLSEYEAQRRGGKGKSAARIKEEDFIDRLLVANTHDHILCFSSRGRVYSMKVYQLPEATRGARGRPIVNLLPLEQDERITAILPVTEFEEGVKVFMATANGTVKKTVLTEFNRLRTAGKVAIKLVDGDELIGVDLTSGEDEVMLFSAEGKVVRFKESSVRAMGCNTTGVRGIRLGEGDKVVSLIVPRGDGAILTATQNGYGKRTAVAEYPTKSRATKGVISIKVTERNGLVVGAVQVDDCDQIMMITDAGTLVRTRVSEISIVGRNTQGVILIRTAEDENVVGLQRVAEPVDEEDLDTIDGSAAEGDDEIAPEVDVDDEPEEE

| Compound | MIC (Staphylococcus aureus [1]) | MIC (Streptococcus pneumoniae [2]) | pIC50 (DNA gyrase subunit B) | Activity [3] | MIC (Klebsiella pneumoniae) | MIC (Pseudomonas aeruginosa [4]) | MIC (Enterococcus faecium) | MIC (Streptococcus pneumoniae [5]) | MIC (Staphylococcus aureus [6]) | MIC (Enterococcus faecalis) | MIC (Pseudomonas aeruginosa [7]) | MIC (Escherichia coli [8]) | MIC (Streptococcus pneumoniae [9]) | Activity [10] | MIC (Pseudomonas aeruginosa [11]) | pIC50 [12] | MIC (Escherichia coli [13]) | MIC (Staphylococcus aureus [14]) | MIC (Escherichia coli [15]) |
| --- | --- | --- | --- | --- | --- | --- | --- | --- | --- | --- | --- | --- | --- | --- | --- | --- | --- | --- | --- |
| C=CCc1cc(C(=O)Nc2c(O)c3ccc(O[C@@H]4OC(C)(C)[C@H](OC)[C@@H](OC(=O)c5ccc(C)[nH]5)[C@H]4O)c(C)c3oc2=O)ccc1O | 16 µg/mL (≈ 24.7 µM) | 2 µg/mL (≈ 3.08 µM) | 6.94 | 3.1 µM | > 32 µg/mL | > 32 µg/mL | > 32 µg/mL | 2 µg/mL (≈ 3.08 µM) | ≤ 0.06 µg/mL | 8 µg/mL (≈ 12.3 µM) | 0.5 µg/mL (≈ 0.771 µM) | 8 µg/mL (≈ 12.3 µM) | 1 µg/mL (≈ 1.54 µM) | 1.6 µM | > 32 µg/mL | 7.47 | > 32 µg/mL | ≤ 0.06 µg/mL | > 32 µg/mL |
| CO[C@@H]1[C@@H](OC(=O)c2ccc(C)[nH]2)[C@@H](O)[C@H](Oc2ccc3c(O)c(NC(=O)c4cc(C)c(O)c(C)c4)c(=O)oc3c2Cl)OC1(C)C | 32 µg/mL (≈ 48.7 µM) | 8 µg/mL (≈ 12.2 µM) | 7.19 | 6.3 µM | > 32 µg/mL | > 32 µg/mL | > 32 µg/mL | 8 µg/mL (≈ 12.2 µM) | 0.25 µg/mL (≈ 0.38 µM) | 16 µg/mL (≈ 24.4 µM) | 1 µg/mL (≈ 1.52 µM) | 16 µg/mL (≈ 24.4 µM) | 4 µg/mL (≈ 6.09 µM) | 13 µM | > 32 µg/mL | 7.77 | > 32 µg/mL | 0.125 µg/mL (≈ 0.19 µM) | > 32 µg/mL |
| CO[C@@H]1[C@@H](OC(=O)c2ccc(C)[nH]2)[C@@H](O)[C@H](Oc2ccc3c(O)c(NC(=O)c4ccc(SC)cc4)c(=O)oc3c2Cl)OC1(C)C | 32 µg/mL (≈ 48.6 µM) | 16 µg/mL (≈ 24.3 µM) | 7.08 | 12.5 µM | > 32 µg/mL | > 32 µg/mL | > 32 µg/mL | 4 µg/mL (≈ 6.07 µM) | 0.25 µg/mL (≈ 0.379 µM) | 32 µg/mL (≈ 48.6 µM) | 2 µg/mL (≈ 3.03 µM) | 8 µg/mL (≈ 12.1 µM) | 2 µg/mL (≈ 3.03 µM) | 3.1 µM | > 32 µg/mL | 7.70 | > 32 µg/mL | 0.125 µg/mL (≈ 0.19 µM) | > 32 µg/mL |
| COc1cc(C(=O)Nc2c(O)c3ccc(O[C@@H]4OC(C)(C)[C@H](OC)[C@@H](OC(=O)c5ccc(C)[nH]5)[C@H]4O)c(Cl)c3oc2=O)ccc1O | 32 µg/mL (≈ 48.6 µM) | 8 µg/mL (≈ 12.1 µM) | 6.91 | 6.3 µM | > 32 µg/mL | > 32 µg/mL | > 32 µg/mL | 4 µg/mL (≈ 6.07 µM) | 1 µg/mL (≈ 1.52 µM) | 16 µg/mL (≈ 24.3 µM) | 1 µg/mL (≈ 1.52 µM) | 32 µg/mL (≈ 48.6 µM) | 2 µg/mL (≈ 3.03 µM) | 25 µM | > 32 µg/mL | 7.66 | > 32 µg/mL | 1 µg/mL (≈ 1.52 µM) | > 32 µg/mL |
| CO[C@@H]1[C@@H](OC(=O)c2ccc(C)[nH]2)[C@@H](O)[C@H](Oc2ccc3c(O)c(NC(=O)/C=C/c4ccccc4)c(=O)oc3c2Cl)OC1(C)C | > 32 µg/mL | 16 µg/mL (≈ 25 µM) | 7.05 | 3.1 µM | > 32 µg/mL | > 32 µg/mL | > 32 µg/mL | 16 µg/mL (≈ 25 µM) | 1 µg/mL (≈ 1.56 µM) | 16 µg/mL (≈ 25 µM) | 4 µg/mL (≈ 6.26 µM) | 32 µg/mL (≈ 50.1 µM) | 8 µg/mL (≈ 12.5 µM) | 6.3 µM | > 32 µg/mL | 7.47 | > 32 µg/mL | 0.25 µg/mL (≈ 0.391 µM) | > 32 µg/mL |
| COc1cc(/C=C/C(=O)Nc2c(O)c3ccc(O[C@@H]4OC(C)(C)[C@H](OC)[C@@H](OC(=O)c5ccc(C)[nH]5)[C@H]4O)c(Cl)c3oc2=O)ccc1O | > 32 µg/mL | 16 µg/mL (≈ 23.4 µM) | 6.58 | 3.1 µM | > 32 µg/mL | > 32 µg/mL | > 32 µg/mL | 8 µg/mL (≈ 11.7 µM) | 0.5 µg/mL (≈ 0.73 µM) | 32 µg/mL (≈ 46.7 µM) | 2 µg/mL (≈ 2.92 µM) | 16 µg/mL (≈ 23.4 µM) | 8 µg/mL (≈ 11.7 µM) | 6.3 µM | > 32 µg/mL | 7.37 | > 32 µg/mL | 0.5 µg/mL (≈ 0.73 µM) | > 32 µg/mL |
| COc1cc(C(=O)Nc2c(O)c3ccc(O[C@@H]4OC(C)(C)[C@H](OC)[C@@H](OC(=O)c5ccc(C)[nH]5)[C@H]4O)c(C)c3oc2=O)ccc1O | > 32 µg/mL | 4 µg/mL (≈ 6.26 µM) | 7.07 | 12.5 µM | > 32 µg/mL | > 32 µg/mL | > 32 µg/mL | 2 µg/mL (≈ 3.13 µM) | 0.25 µg/mL (≈ 0.391 µM) | 8 µg/mL (≈ 12.5 µM) | 2 µg/mL (≈ 3.13 µM) | 16 µg/mL (≈ 25.1 µM) | 1 µg/mL (≈ 1.57 µM) | 12.5 µM | > 32 µg/mL | 7.60 | > 32 µg/mL | ≤ 0.06 µg/mL | > 32 µg/mL |
| CO[C@@H]1[C@@H](OC(=O)c2ccc(C)[nH]2)[C@@H](O)[C@H](Oc2ccc3c(O)c(NC(=O)c4ccc(N)c(C)c4)c(=O)oc3c2C)OC1(C)C | > 32 µg/mL | 4 µg/mL (≈ 6.43 µM) | 6.82 | 50 µM | > 32 µg/mL | > 32 µg/mL | > 32 µg/mL | 4 µg/mL (≈ 6.43 µM) | 1 µg/mL (≈ 1.61 µM) | 8 µg/mL (≈ 12.9 µM) | 4 µg/mL (≈ 6.43 µM) | > 32 µg/mL | 4 µg/mL (≈ 6.43 µM) | 25 µM | > 32 µg/mL | 7.36 | > 32 µg/mL | 1 µg/mL (≈ 1.61 µM) | > 32 µg/mL |
